Screening results from PubChem.
An excerpt weighted towards active compounds, which were near 5.1% of everything screened.
APP 5'UTR act: activators of APP 5'UTR luciferase reporter, primary screen, SH-SY5Y cells. SH-SY5Y APP 5'UTR luciferase reporter, luminescence; zero percent = DMSO vehicle wells. activation, % at 2 µM. 190,000 compounds, 1% hits. AID 1276, 2008;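 active means activation above a set limit, based on mean plus 3 SD of controls, cut at about 140% in these data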
STAT3 inh: IL-6 driven STAT3 reporter inhibitors, primary screen, U3A cells, luciferase, luminescence, MLSCN library; 190,000 compounds, 0.89% hits; inhibition, % at 5.5 µM; IL-6 STAT3-luciferase reporter; host cell line lacks STAT1;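 active means inhibition above the mean inhibition across all screened compounds plus 3 SD, cut at about 44% in these data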
STAT1 inh: STAT1 signaling inhibitors, primary screen, cell-based, HTS, luciferase reporter; NIH 3T3 STAT1-luciferase reporter, IFN-gamma, luminescence; 200,000 compounds, 0.35% hits; AID 920, 2007; inhibition, % at 5.5 µM;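 active means inhibition above a set limit, the mean inhibition across all tested compounds plus 3 SD, cut at about 34% in these data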
STAT1 activator: STAT1 signaling activators, primary screen, cell-based, HTS, luciferase reporter | 200,000 compounds, 2.6% hits | activation (% of control), % at 5.5 µM | NIH 3T3 STAT1-luciferase reporter, IFN-gamma, luminescence; 100% = IFN-gamma alone, no compound | AID 932, 2007;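 active means activation above the screen-wide mean activation plus 3 SD, cut at about 130% in these data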
NF-kB expr up: activators of NF-kB expression in neurons, primary screen, cell-based, HTS; human neuronal cells, NF-kB reporter expression; stronger effect = higher value; fold change at 12.5 µM; 190,000 compounds, 1.6% hits; AID 1239, 2008; in the data active means fold change above about 3.3
STAT3 act: IL-6 driven STAT3 reporter potentiators, primary screen, U3A cells, luciferase, luminescence, MLSCN library; IL-6 STAT3-luciferase reporter; 100% = signal with IL-6 EC80 alone; activation (% of control), % at 5.6 µM; 190,000 compounds, 0.91% hits; AID 871, 2007;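 active means activation above the screen-wide mean of compound activation plus 3 SD, cut at about 130% in these data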
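System – human U3A cells carrying STAT3-luciferase construct · Probe or stimulus – Interleukin-6, 33 ng/mL · Schedule – compound 1 h, then IL-6 6 h at 37 °C · Signal – luminescence from STAT3-driven luciferase reporter · Evaluation – percent of IL-6-only median luminescence · Benchmarks – IL-6-only high control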
Large screens that a line does not name were inactive.

Cn1c(=S)n(CCC(=O)O)c2ccccc21	none
CC(=O)NS(=O)(=O)c1ccc(NC(=O)c2ccc3c(c2)C(=O)N(CCC(C)C)C3=O)cc1	none
COc1ccc(/C(N)=N/OC(=O)COc2ccccc2Cl)cc1	none
c1ccc2c(c1)[nH]c1c(N3CCN(C4CCCCC4)CC3)ncnc12	none
CN1c2cccc3cccc(c23)N(C)C1(C)C	NF-kB expr up 4.07
CC(=O)C1=C(C)NC(C)=C(C(C)=O)C1c1ccccc1	none
C=CCOc1ccccc1CNc1ccc2c(c1)OCCO2	STAT3 inh 70.4, STAT1 inh 42.6
Cc1cc(N2CCOCC2)ccc1/C=C1\NC(=O)N(CC(=O)Nc2ccccc2C)C1=O	none
CCN(CC)C(=O)c1cn(-c2ccccc2)nc1-c1ccc2c(c1)OCCO2	none
O=C(/C=C/c1cccs1)Nc1nccs1	STAT1 activator 134
CCc1nnc(N2C(=O)c3cccc4cccc(c34)C2=O)s1	STAT3 act 135
CN(C)c1ccc([C@@H]2[C@@H]([N+](=O)[O-])[C@H]3C=Cc4ccccc4N3[C@H]2C(=O)c2ccc(Cl)cc2)cc1	STAT3 act 145
Cc1ccc(SCc2cc(=O)[nH]c(Nc3nc(C)c4cccc(C)c4n3)n2)cc1	none
COc1cc(/C=N/Nc2nc3ccccc3o2)cc(OC)c1O	none
c1ccc(-c2nc(-c3ccco3)cs2)nc1	STAT1 activator 130
COc1ccc(-c2cc(C(=O)Nc3ccccc3F)on2)cc1	none
O=C(COC(=O)/C=C/c1ccc(F)cc1)Nc1ccccc1-c1ccccc1	none
Cc1ncccc1C(=O)N1CCCC(CNC(=O)C2(c3ccc(Cl)cc3)CC2)C1 (configuration not stated)	none
O=C(Nc1ccc2c(c1)OCO2)c1c(Cl)nc2sccn12	STAT1 activator 131
O=C(COc1ccccc1)Nc1ccc(-c2nnc(-c3ccco3)o2)cc1	none
Cc1cccc(-c2noc(-c3cc4ccccc4oc3=O)n2)c1	NF-kB expr up 3.6
O=C(Nc1cccc(Cl)c1)Nc1nccs1	none
COc1ccc(C2CC(c3cccs3)=NN2C(=O)COC(=O)c2cncc(Br)c2)cc1OC (configuration not stated)	none
O=C(Nc1ccc(-c2nc3cccnc3s2)cc1)c1ccc(Br)o1	STAT1 activator 131.4
CCCCCn1cnc2sc(CC)cc2c1=O	STAT1 activator 144
CCOC(=O)N1CCN(c2ccc(O)cc2)CC1	NF-kB expr up 3.5
Nc1ccc(N2CCN(c3ccc(Cl)c(Cl)c3)CC2)cc1	NF-kB expr up 3.41
COc1ccc(C(=O)Nn2cnc3ccccc3c2=O)c(OC)c1	STAT1 activator 141
Cc1ccc(C(=O)c2cc([N+](=O)[O-])ccc2N2CCOCC2)c(C)c1	NF-kB expr up 5.36
O=C1CCC(C(=O)N2CCC(CO)(Cc3ccc(Cl)cc3)CC2)=NN1	none
CCOc1ccc(NC(=S)N2CCn3c(nc4ccccc43)C2)cc1	none
O=C(OCC(=O)c1ccc[nH]1)c1ccccc1	STAT1 activator 137.9
COCCNC(=O)C(NC(=O)C1CCC(C)CC1)C(C)C (configuration not stated)	none
CN(C)c1ccc(C(=O)Nc2nc3c(s2)CCCC3)cc1	none
Cc1ccc(C(=O)NCCNS(C)(=O)=O)cc1	none
CCc1ccc(S(=O)(=O)c2n[nH]n3c2nc(=O)c2ccccc23)cc1	none
CCC(Sc1nc(N)cc(N)n1)C(=O)O (configuration not stated)	none
S=C(c1ccc(-c2ccccc2Cl)o1)N1CCOCC1	none
Cn1c(NC(=O)CCC2CCCCC2)cc(=O)n(C)c1=O	STAT1 activator 148, NF-kB expr up 3.8
CCn1nc(C)c(CN2CCc3c([nH]c4ccccc34)C2c2ccc(F)c(OC)c2)c1C (configuration not stated)	none
CC(C)(C)c1ccc(-c2conc2N)cc1	NF-kB expr up 5
OCCCn1c(-c2ccccc2)csc1=Nc1ccccc1	none
COc1ccc(-c2nn(-c3ccccc3)cc2CO)cc1OC	none
C#CCN1C(=O)S/C(=C/C=C/c2ccc(N(C)C)cc2)C1=O	STAT1 activator 136
Cc1cccc(/C(N)=N/OC(=O)Cc2ccccc2)c1	STAT1 activator 147
COc1nc2ccccc2nc1OC	none (no result: STAT3 inh, STAT3 act)
Nc1sc2c([n+]1CCCS(=O)(=O)[O-])CCCC2	none
COc1ccccc1C(=O)Nc1ccc(N2CCCCC2)cc1	APP 5'UTR act 168, STAT1 activator 140, NF-kB expr up 4.9, STAT3 act 151
Cn1nccc1C(=O)Nc1sc2c(c1C(N)=O)CCCC2	STAT1 activator 146
O=C(Nc1nc(-c2cccs2)cs1)c1ccc(Cl)cc1	none
O=S(=O)(c1ccc2ccccc2c1)N1CCN(C(=S)Nc2ccc(F)c(Cl)c2)CC1	none
O=C(NC1CCCCCC1)c1c(O)c2ccccc2[nH]c1=O	STAT1 activator 141
CCOC(=O)C/C(C)=N/NC(=O)Nc1ccccc1	STAT1 activator 131.4
CC1CCCCC12NC(=O)N(CC(=O)NC(=O)Nc1ccc3c(c1)OCCO3)C2=O (configuration not stated)	STAT1 activator 131.7
Cc1sc(NC(=O)c2cccs2)c(C(N)=O)c1C	STAT1 activator 140
O=c1c2ccccc2nnn1CSc1nc2ccccc2[nH]1	STAT1 activator 135
Cc1ccsc1/C=N/NC(=O)c1c[nH]c2ccccc12	none
Cc1ccc(C(=O)NC2CCCCC2)cc1	STAT1 activator 139
COc1nc(-c2ccc(C)cc2)ccc1-c1noc(-c2ccco2)n1	none
CCCCCCNC(=O)c1c(N)n(/N=C/c2ccco2)c2nc3ccccc3nc12	STAT1 activator 135 (no result: NF-kB expr up)
CN=c1scc(-c2ccccc2F)n1/N=C/c1ccc(O)c(O)c1O	STAT3 inh 50.5, STAT1 inh 87.4
Cc1[nH]c2ccccc2c1C1=NNC(=Nc2ccc(F)cc2)SC1	none
CN(c1ccc(OCC(=O)N2CCOCC2)cc1)S(=O)(=O)c1ccc(Cl)cc1	none
Cc1nc2ccc(NC(=O)Cc3ccccc3F)cc2s1	STAT1 activator 141.4, NF-kB expr up 6.77
COc1ccc(OCC(=O)N2CCc3c([nH]c4ccccc34)C2c2ccccn2)cc1 (configuration not stated)	none
CCC(=O)Nc1cccc(NC(=S)NC(=O)c2cccc(C)c2)c1	none
O=[N+]([O-])c1nn(-c2ccc3c(c2)OCCO3)n(O)c1=NCc1ccc(F)cc1Cl	APP 5'UTR act 165.4, STAT1 activator 141.8
